Drawing on ChEMBL document CHEMBL1221214, “Cytosporone B is an agonist for nuclear orphan receptor Nur77” (Nat Chem Biol, 2008), this text covers Activity and IC50 for one molecule.

Each structure is given as a SMILES string. Converted amounts (≈) assume the structure as drawn. The source made the active and inactive calls. The rule behind the calls is not given here.

By IC50 is commonly meant the concentration that inhibits the measured activity by half.

For assay [1], the target named is Nuclear receptor subfamily 4immunitygroup A member 1 (Homo sapiens, UniProt P22736). Nature of the assay: Agonist activity at nuclear orphan receptor Nur77 in human BGC823 cells bearing beta-galactosidase expression vector assessed as transcriptional activation of thyroid receptor reporter gene after 12 hrs by luciferase assay. Type of assay: functional, cell-based. The settings on record: BGC-823. Background: Reporter assays use an easily measured gene product as a stand-in for the process of interest.
Chain of Nuclear receptor subfamily 4immunitygroup A member 1 (P22736 whole entry): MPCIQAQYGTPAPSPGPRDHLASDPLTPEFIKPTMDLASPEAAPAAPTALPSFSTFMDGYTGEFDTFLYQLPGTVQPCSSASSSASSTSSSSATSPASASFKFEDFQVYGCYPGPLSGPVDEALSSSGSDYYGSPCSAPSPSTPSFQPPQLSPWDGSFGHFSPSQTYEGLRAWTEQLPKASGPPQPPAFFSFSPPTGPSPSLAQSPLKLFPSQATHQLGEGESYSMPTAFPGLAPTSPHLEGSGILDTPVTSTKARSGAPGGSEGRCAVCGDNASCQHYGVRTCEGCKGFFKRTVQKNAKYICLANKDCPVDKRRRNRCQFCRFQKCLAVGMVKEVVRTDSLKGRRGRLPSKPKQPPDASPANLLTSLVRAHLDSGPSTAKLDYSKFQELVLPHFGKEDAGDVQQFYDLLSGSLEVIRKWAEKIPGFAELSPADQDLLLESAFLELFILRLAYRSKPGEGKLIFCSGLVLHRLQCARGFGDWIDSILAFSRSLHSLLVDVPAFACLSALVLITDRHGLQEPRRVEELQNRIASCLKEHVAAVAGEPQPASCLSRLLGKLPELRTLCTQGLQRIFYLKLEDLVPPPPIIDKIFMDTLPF

Assay [2] concerns the target Nuclear receptor subfamily 4 group A member 1 (Mus musculus) (UniProt P12813). The assay is described as follows: Agonist activity at Nur77 in wild-type mouse C57BL/6 assessed as hexokinase gene at 50 mg/kg, ip within 30 to 300 mins by real-time PCR analysis. It counts as functional, organism-based. Details: dose 50 mg/kg. For orientation: In qPCR the cycle at which signal appears reflects the starting amount.

Assay [3] has as its system BGC-823. The assay is described as follows: Induction of mitochondrial translocation of Nur77 from nucleus in human BGC823 cells transfected with GFP-Nur77 at 5 ug/ml after 12 hrs using immunostained with anti-Hsp60 by confocal microscopy. It counts as functional, cell-based. In short, it runs like this: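 BGC-823 cells transfected with GFP-Nur77, treated at 5 μg ml-1 for 12 h, immunostained with anti-Hsp60 and Texas Red secondary antibody, and imaged by confocal microscopy for mitochondrial localization.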

Another assay has as its system Saccharomyces cerevisiae. The assay is described as follows: Antimicrobial activity against Saccharomyces cerevisiae. Type of assay: functional, organism-based.
Assay [4] concerns BGC-823. The assay is described as follows: Antitumor activity against human BGC823 cells expressing Nur77-WT xenografted in athymic nude mouse BALB/c assessed as increase in apoptotic cells by TUNEL assay.

Chain of Nuclear receptor subfamily 4 group A member 1 (Mus musculus) (P12813 whole entry): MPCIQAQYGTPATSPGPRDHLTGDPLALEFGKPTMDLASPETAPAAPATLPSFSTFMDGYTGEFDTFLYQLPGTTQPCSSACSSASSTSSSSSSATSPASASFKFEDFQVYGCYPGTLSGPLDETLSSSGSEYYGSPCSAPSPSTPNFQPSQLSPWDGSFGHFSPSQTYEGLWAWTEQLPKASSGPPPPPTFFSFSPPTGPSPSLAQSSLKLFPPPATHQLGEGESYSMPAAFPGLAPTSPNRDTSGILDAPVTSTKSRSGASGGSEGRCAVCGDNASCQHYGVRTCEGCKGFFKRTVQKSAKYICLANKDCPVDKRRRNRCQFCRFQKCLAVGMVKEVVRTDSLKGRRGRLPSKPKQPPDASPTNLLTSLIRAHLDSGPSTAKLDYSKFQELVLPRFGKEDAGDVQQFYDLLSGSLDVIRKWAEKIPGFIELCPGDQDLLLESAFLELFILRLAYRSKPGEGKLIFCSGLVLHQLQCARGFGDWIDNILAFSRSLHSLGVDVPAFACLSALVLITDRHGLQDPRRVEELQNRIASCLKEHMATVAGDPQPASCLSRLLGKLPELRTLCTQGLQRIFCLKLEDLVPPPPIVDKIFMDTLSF

Consider `CCCCCCCC(=O)c1c(O)cc(O)cc1CC(=O)OCC` [CYTOSPORONE B], for which the result in assay [1] and in assay [2] was inactive. The outcome with BGC-823 [3] and in the assay on BGC-823 [4] was Active. The same molecule gave an IC50 in the assay with Saccharomyces cerevisiae of 1.56 µg/mL (≈ 4.84 µM).
